Columns and labels:
[1] = test system: S. pombe strains (pxl1 wild type and pxl1 mutants); assay: Serial dilution growth assay in the presence of LatA; assay type: cell-based; conditions: low-dose LatA (0.20 μM), 32°C
How it was run: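 Strains were grown in liquid YE at 25°C. Three 10-fold serial dilutions starting at 4 × 10^6 cells/ml were spotted on YE agar containing 0.20 µM LatA or DMSO. Plates were incubated at 32°C for 2–5 d, then colonies were imaged by scanner.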

[2] = target: Pxl1 PxxP^6 peptide (residues 177–188), biotin-labeled (S. pombe)

| Kd [2] | Molecule | sensitivity of pxl1 mutants to LatA [1] |
| --- | --- | --- |
| – | C/C1=C/C(=O)O[C@@H]2C[C@@H](CC[C@H](C)/C=C\C=C\CC1)O[C@@](O)([C@@H]1CSC(=O)N1)C2 [LatA, latrunculin A] | no evidence of sensitivity |
| 1900 nM | GST-Cdc15C1 (residues 600–end) (domain or fragment) MRRRQSTSVDDEAPVSLSKTSSSTRLNGLGYHSRNTSIASDIDGVPKKSTLGAPPAAHTSAQMQRMSNSFASQTKQVFGEQRTENSARESLRHSRSNMSRSPSPMLSRRSSTLRPSFERSASSLSVRQSDVVSPAPSTRARGQSVSGQQRPSSSMSLYGEYNKSQPQLSMQRSVSPNPLGPNRRSSSVLQSQKSTSSNTSNRNNGGYSGSRPSSEMGHRYGSMSGRSMRQVSQRSTSRARSPEPTNRNSVQSKNVDPRATFTAEGEPILGYVIALYDYQAQIPEEISFQKGDTLMVLRTQEDGWWDGEIINVPNSKRGLFPSNFVQTV | – |
